# In the library only some 2.5% were active in any assay of this set; here they are far more common.
# UCH37 inh: inhibitors of human deubiquitinating enzyme UCH37 | purified proteasome/UCH37, Ub-AMC cleavage fluorescence | AID 588478 | actives 0.33% (n = 330,000) | Q9Y5K5 | inhibition, % (no concentration beside the values);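 active means mean inhibition over replicate wells above about 20%, limit read from the data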
# Target sequence (Q9Y5K5 whole entry, looked up): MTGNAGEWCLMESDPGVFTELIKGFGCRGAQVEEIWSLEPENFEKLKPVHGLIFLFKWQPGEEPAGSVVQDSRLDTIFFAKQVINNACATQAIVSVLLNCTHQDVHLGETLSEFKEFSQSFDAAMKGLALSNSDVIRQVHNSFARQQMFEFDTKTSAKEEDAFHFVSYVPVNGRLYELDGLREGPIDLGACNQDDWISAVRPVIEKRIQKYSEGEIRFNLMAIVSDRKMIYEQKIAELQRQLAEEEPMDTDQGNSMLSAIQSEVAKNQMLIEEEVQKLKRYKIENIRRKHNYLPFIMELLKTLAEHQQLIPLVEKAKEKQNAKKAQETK
#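 Material: human UCH37 enzyme supplied as purified proteasome complex. Measure: % inhibition of Ub-AMC cleavage fluorescence. Medium: pH 7.4 Tris-HCl (50 mM) with ovalbumin, ATP-MgCl2, DTT. Times: 30 min preincubation with enzyme, 25 min cleavage at room temperature. Detection: AMC fluorescence intensity at 355/460 nm.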
# Rce1 inhib: inhibitors of yeast Ras-converting enzyme; yeast membranes, quenched prenylated peptide cleavage fluorescence; calls only; actives 0.27% (n = 290,000);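 active means fall in fluorescence gain of 50% or more versus controls, with final raw signal at or below 3038400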
# Target sequence (Q03530 whole entry, looked up): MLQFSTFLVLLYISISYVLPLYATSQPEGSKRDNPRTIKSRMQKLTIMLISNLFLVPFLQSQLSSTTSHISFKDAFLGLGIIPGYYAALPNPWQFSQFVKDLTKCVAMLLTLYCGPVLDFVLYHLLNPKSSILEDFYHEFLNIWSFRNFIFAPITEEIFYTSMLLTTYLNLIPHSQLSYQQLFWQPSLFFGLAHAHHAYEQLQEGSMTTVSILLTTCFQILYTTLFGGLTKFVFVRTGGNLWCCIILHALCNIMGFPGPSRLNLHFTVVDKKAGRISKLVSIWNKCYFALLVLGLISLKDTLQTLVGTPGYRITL
# MEKK3 PB1 HTS: MEKK3-MEK5 PB1 interaction, increase or decrease. actives 1.4% (n = 290,000). binding response (% of control), % at 10 µM. AID 1529. bead-based flow cytometry, Alexa488-MEK5 binding to MEKK3; actives lie on both sides; 0 = blocked by unlabeled MEK5, 100 = vehicle;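 active means binding response more than 3 SD above or below the average of its plate-row segment, actives on both sides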;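 further: Alexa488 bead fluorescence after subtracting the streptavidin-only scavenger bead signal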
# MEKK2mut PB1 HTS: signal of MEK5 binding to mutant human MEKK2 PB1 domain; percent response, % at 10 µM; actives 0.35% (n = 290,000); bead flow cytometry, Alexa488-MEK5 binding to MEKK2 mutant; in the data active means percent response above about 24%, passing the limit was not always enough
# T cell modulator: modulates CD8 T cell binding to vesicles; 2C CD8+ T cell-vesicle binding, flow cytometry; hits give low values; response (vesicle binding), % at 7 µM; actives 0.068% (n = 330,000); AID 2052;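 active means response, share of CD8 T cells binding vesicles, and their 90th percentile fluorescence all below set limits, cut at about 80% in these data, passing the limit was not always enough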;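 further: values below 100% mean blocked vesicle binding to the CD8+ T cells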
#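 System: murine 2C transgenic CD8+ T lymphocytes; also added: QL9-loaded Drosophila micro-vesicles; times: binding 1.5 h at 37 °C; measured by: flow cytometry, PE anti-B7-1 (FL2) versus Alexa647 anti-CD8 (FL8), PFA-fixed; control set: Peptide-free naked vesicles (low) and QL9 vesicles with 0.7% DMSO vehicle (high)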
# MEKK2wt PB1 HTS: raises or lowers MEK5 binding to wildtype human MEKK2 PB1 domain; bead flow cytometry, Alexa488-MEK5 binding to MEKK2 WT; actives lie on both sides; binding response (% of control), % at 10 µM; actives 1.1% (n = 290,000); AID 1531; in the data active means binding response below about 67% or above about 130%
# MEKK2wt confirm: raises or lowers MEK5 binding to wildtype human MEKK2, retest; shares compounds with MEKK3 PB1 HTS; bead flow cytometry, Alexa488-MEK5 binding to MEKK2 WT; actives lie on both sides; binding response (% of control), % at 10 µM; actives 2.4% (n = 5,900); in the data active means binding response below about 16% or above about 210%; inactive means in between
# MEKK2mut-MEK5: signal of MEK5 binding to mutant human MEKK2, retest | shares compounds with MEKK3 PB1 HTS | bead flow cytometry, Alexa488-MEK5 binding to MEKK2 mutant | percent response, % at 10 µM | actives 2% (n = 5,900) | AID 1893; in the data active means percent response mostly above about 71%, no sharp cut-off; inactive means mostly below about 38%;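 further: higher means compound restores mutant binding toward wildtype level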
# MEKK3-MEK5 inh: MEKK3-MEK5 PB1 inhibition, single concentration confirmation. bead flow cytometry, Alexa488-MEK5 binding to MEKK3; hits give low values. actives 1.8% (n = 5,900). shares compounds with MEKK3 PB1 HTS. binding response (% of control), % at 10 µM. AID 1894;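 active means binding response below 72% of control, or above a set upper limit, though filed actives all read lower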
# Hits are given with their value; i = inactive; nt = not tested or not shown; + = active, no number; [ ] = remark or other dose.
SMILES,UCH37 inh,Rce1 inhib,MEKK3 PB1 HTS,MEKK2mut PB1 HTS,T cell modulator,MEKK2wt PB1 HTS,MEKK2wt confirm,MEKK2mut-MEK5,MEKK3-MEK5 inh
CCN(CC)S(=O)(=O)c1cccc(C(=O)NN=Cc2cc(OC)c(O)c(OC)c2)c1,i,nt,nt,nt,nt,nt,nt,nt,nt
Cc1cc([N+](=O)[O-])ccc1NC(=O)COc1nsnc1N1CCOCC1,i,i,i,i,i,i,nt,nt,nt
S=C(NCCN1CCOCC1)Nc1cccc(Cl)c1,i,i,i,i,i,i,nt,nt,nt
O=C(COc1ccc2ccc(=O)oc2c1)N1CC[C@@]2(O)CCCC[C@H]2C1,i,i,2.0[inhibitor],i,i,1.0[inhibitor],i,i,i
Cn1c(=O)[nH]c(=O)c2c1nc(N1CCNCC1)n2Cc1ccccc1Cl,i,i,i,i,i,i,nt,nt,nt
CN=c1scc(-c2cc(OC)ccc2OC)n1N=Cc1c(C)[nH]c2ccccc12,i,nt,nt,nt,nt,nt,nt,nt,nt
COc1ccc(C=NNC(=O)CSCc2ccc([N+](=O)[O-])cc2)cc1OC,i,nt,nt,nt,nt,nt,nt,nt,nt
Cc1nc2ccc(NC(=O)c3nn(CC(C)C)c(=O)c4ccccc34)cc2s1,i,i,148,i,i,i,i,i,i
COC(=O)CC1C(=O)NCCN1C(=O)CSc1nnc(Nc2ccc(C)cc2)s1 (stereo not given),i,i,i,i,i,i,nt,nt,nt
COC(=O)CCC(=O)OC1(C)C(=O)C2=CN(C3CCCC3)C(c3ccc(OC)cc3)=CC2=C(Br)C1=O (stereo not given),i,i,47[inhibitor],i,i,-8.0[inhibitor],i,i,i
Cc1nc2ccccc2c(-c2ccccc2)c1CC(=O)O,i,i,168,i,i,i,i,i,i
O=C(COC(=O)/C=C/c1cccc(Cl)c1)NCCC1=CCCCC1,i,i,130.0,i,i,i,i,i,i
Cc1cc(C)cc(OCC(=O)Nc2ccccc2C(=O)N2CCOCC2)c1,nt,i,i,i,i,i,nt,nt,nt
Cc1cccc(OCC(=O)N/N=C/c2ccc(N(C)C)cc2)c1,nt,i,i,i,i,i,nt,nt,nt
CC1(C)CC(=O)C(Sc2ccc(Br)cc2)=C(O)C1,i,i,73.0[inhibitor],i,i,i,i,i,i
Cc1ccc(-c2nc3ccccc3n3nnnc23)cc1,nt,i,82.0[inhibitor],i,nt,i,i,i,i
NC(=O)c1ccsc1NC(=O)CCc1ccccc1,i,i,i,i,i,i,nt,nt,nt
CC1=C(C)CC(C(=O)Nc2nc(-c3ccc(C)cc3C)c(C)s2)C(C(=O)O)C1 (stereo not given),i,i,133.0,i,i,i,i,i,i
Cn1c(Cc2ccccc2)nnc1SCC(=O)Nc1ccccc1,i,i,i,i,i,i,nt,nt,nt
O=C(NN=Cc1cccnc1)c1cc(-c2ccccc2OCc2ccccc2)n[nH]1,i,nt,nt,nt,nt,nt,nt,nt,nt
CCc1cc(C(=O)c2ccc(C)cc2)c(NC(=O)CCl)s1,i,i,i,i,i,i,nt,nt,nt
O=C(NCc1nc2ccccc2[nH]1)C1=C[C@H](C2CC2)C[C@H](OCCCCO)O1,i,i,79.0[inhibitor],i,i,i,i,i,i
CC(Nc1cc(N2CCNCC2)ccc1[N+](=O)[O-])c1ccccc1 (stereo not given),i,i,163,i,i,i,i,i,i
O=C(CN1c2ccccc2Sc2ccccc21)NN=Cc1ccc(Cl)cc1,i,nt,nt,nt,nt,nt,nt,nt,nt
COC(=O)C1=C(C)NC(=O)NC1c1ccc([N+](=O)[O-])o1 (stereo not given),i,i,i,i,i,i,nt,nt,nt
SMILES,UCH37 inh,Rce1 inhib,MEKK3 PB1 HTS,MEKK2mut PB1 HTS,T cell modulator,MEKK2wt PB1 HTS,MEKK2wt confirm,MEKK2mut-MEK5,MEKK3-MEK5 inh
CCCCn1c(-c2cccs2)nc2oc3ccccc3c(=O)c2c1=O,i,i,129,i,i,i,i,i,i
COc1ccc(CN(C(=O)c2cnccn2)C(C(=O)NC(C)(C)C)c2cc(OC)c(OC)c(OC)c2)cc1 (stereo not given),i,i,i,i,i,i,nt,nt,nt
C(=C\c1ccccc1)/C=N/Nc1nncc(-c2ccccc2)n1,nt,i,131,i,i,i,i,i,i
Cc1ccc2cc(CN(Cc3nnnn3C3CCCCC3)CC3CCCO3)c(=O)[nH]c2c1 (stereo not given),i,i,1.0[inhibitor],i,i,-3.0[inhibitor],i,i,i
CCN(C=Nc1sc2c(c1C#N)CC(C)(C)NC2(C)C)CC,i,nt,nt,nt,nt,nt,nt,nt,nt
Cc1cc(-c2n[nH]c(=S)n2/N=C/c2sccc2C)n[nH]1,nt,i,148,i,i,i,i,i,i
COCCn1nnnc1CN(Cc1cccnc1)Cc1cc2cc(OC)ccc2[nH]c1=O,i,i,i,i,nt,i,nt,nt,nt
Cc1cc(OCC(=O)OCC(=O)NC2CCCC2)ccc1Cl,i,nt,nt,nt,i,nt,nt,nt,nt
CC(=NNS(=O)(=O)c1ccccc1)c1ccccc1,i,nt,nt,nt,nt,nt,nt,nt,nt
O=C(NN=Cc1ccc(N2CCOCC2)o1)c1cccc([N+](=O)[O-])c1,i,nt,nt,nt,nt,nt,nt,nt,nt
Cc1cc(C)nc(NN=Cc2ccc3c(c2)OCCO3)n1,i,nt,nt,nt,nt,nt,nt,nt,nt
O=C(NCC1CCCO1)C(=O)NN=Cc1c(F)cccc1Cl (stereo not given),i,nt,nt,nt,nt,nt,nt,nt,nt
C=CCC(NCc1ccco1)c1ccc(OC)c(OC)c1 (stereo not given),i,i,0.0[inhibitor],i,i,-1.0[inhibitor],i,i,i
Cc1cc(N2CCN(C)CC2)nc2ccc(NC(=S)NCc3cccs3)cc12,i,i,i,i,i,141,i,i,i
CC[C@@H](C)[C@H](CN[C@H](CNC)C(C)C)NC[C@@H](C)c1ccc(CC(C)C)cc1,i,i,i,i,i,185.0,i,71.0,i
Cc1cc(C(=O)Nc2ccccc2)c2ccccc2n1,i,i,i,i,i,i,nt,nt,nt
O=c1c2c3nc4ccccc4nc3n(/N=C/c3ccncc3)c2ncn1-c1ccccc1,nt,i,131.0,i,i,i,i,i,i
CCCCC(=O)NCCNc1nc2c(c(=O)n(C)c(=O)n2C)n1Cc1ccccc1,i,i,2.0[inhibitor],i,i,2.0[inhibitor],i,i,i
CCNC(=O)CSc1nnc(-c2ccccc2Br)n1-c1cccc(C(F)(F)F)c1,i,i,128,i,i,i,i,i,i
Cn1cccc1C=NNC(=O)c1ccc[n+]([O-])c1,i,nt,nt,nt,nt,nt,nt,nt,nt
CC(CC(=O)Nc1c(C)cc(C)cc1C)=NNC(=O)Cc1ccccc1,i,nt,nt,nt,nt,nt,nt,nt,nt
FC(F)(F)c1cccc(NC(=S)NCC(c2cccnc2)N2CCOCC2)c1 (stereo not given),i,i,135,i,i,i,i,i,i
O=C(CN1CCCCCC1)NN=Cc1ccc2ccccc2c1,i,nt,nt,nt,nt,nt,nt,nt,nt
COc1cc(-c2csc(CCn3nc(C)cc3C)n2)cc(OC)c1OC,i,i,i,+,i,nt,i,i,i
O=C(NCCCN1CCc2ccccc2C1)C1CCN(c2nnc(-n3cccc3)s2)CC1,i,i,i,55.0,i,219.0,i,i,i
